Rpn11 inh: blocks the human proteasome subunit Rpn11. human 26S proteasome, Ub4-pepOG fluorescence polarization; 20S core pre-blocked with epoxomicin. inhibition, % at 20 µM. 360,000 compounds, 0.59% hits. AID 588493;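 active means inhibition at 20 µM, scaled to each plate's controls, above about 33%, limit read from the data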
SUMO1-SIM PPI: SUMO1-SIM interaction modulation; P63165; AID 602429; inhibition, % at 20 µM; 360,000 compounds, 0.33% hits; SUMO1 binding to a labelled peptide, TR-FRET, 1 h; in the data active means inhibition above about 37%
Target sequence (P63165 whole entry, looked up): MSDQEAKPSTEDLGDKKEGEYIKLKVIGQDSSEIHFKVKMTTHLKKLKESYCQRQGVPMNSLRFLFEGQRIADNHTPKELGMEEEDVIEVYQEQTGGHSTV
LMPTP block: blocks human LMPTP phosphatase. P24666. recombinant LMPTP-A, OMFP fluorogenic substrate, fluorescence intensity. inhibition, % at 20 µM. 360,000 compounds, 0.22% hits;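 active means compounds that cut the enzyme signal by at least half of the control window in the single-dose screen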
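Test system – LMPTP-A phosphatase enzyme · Quantity – 0.625 nM LMPTP-A final · Reagent – OMFP substrate, 400 µM final · Dosing – one test concentration per compound, 20 µM, with 3% DMSO overall · Timing – 50 min enzyme reaction at room temperature, protected from light · Detection – fluorescence intensity · Controls – substrate-only low control, DMSO enzyme-plus-substrate high control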
DNMT1 block: blocks human DNA methyltransferase DNMT1; 360,000 compounds, 0.83% hits; AID 588458; P26358; DNMT1 molecular beacon, Hinp1I cleavage, fluorescence; inhibition (reported as % activation of signal), % at 10 µM; in the data active means inhibition above about 50%
STEP block: STEP (human) phosphatase inhibition; 360,000 compounds, 0.25% hits; inhibition, % at 20 µM; AID 588621; recombinant STEP, OMFP fluorogenic substrate, fluorescence;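 active means inhibition at 20 µM, scaled per plate between control wells, above about 37%, limit read from the data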
Target sequence (P54829 whole entry, looked up): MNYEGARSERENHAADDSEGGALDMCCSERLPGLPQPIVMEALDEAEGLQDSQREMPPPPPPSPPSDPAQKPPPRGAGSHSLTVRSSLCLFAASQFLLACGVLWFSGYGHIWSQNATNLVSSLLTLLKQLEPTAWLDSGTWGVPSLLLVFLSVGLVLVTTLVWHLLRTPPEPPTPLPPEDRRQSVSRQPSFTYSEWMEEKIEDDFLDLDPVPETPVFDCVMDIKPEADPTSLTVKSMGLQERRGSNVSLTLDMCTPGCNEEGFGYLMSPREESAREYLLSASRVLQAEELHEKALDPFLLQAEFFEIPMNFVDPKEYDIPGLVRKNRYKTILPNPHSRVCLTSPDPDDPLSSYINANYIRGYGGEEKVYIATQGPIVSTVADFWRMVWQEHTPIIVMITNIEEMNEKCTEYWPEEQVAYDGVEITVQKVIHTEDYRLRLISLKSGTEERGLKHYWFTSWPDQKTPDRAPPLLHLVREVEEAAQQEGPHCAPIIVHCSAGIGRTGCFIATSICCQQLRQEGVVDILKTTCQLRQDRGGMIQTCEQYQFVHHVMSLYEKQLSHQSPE
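Material: STEP (striatal-enriched tyrosine phosphatase) enzyme, cell-free; Compound dosing: 20 µM single dose in 1% DMSO; Technique: fluorescence read at 480 nm ex / 540 nm em; Times: reaction 20 min, ambient temperature; Medium: 50 mM Bis-Tris pH 6.0 with 2.5 mM DTT and 0.005% Tween 20; Also added: OMFP at 25 µM.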
Scp1 inh: blocks human Scp-1 phosphatase activity; Q9GZU7; Recombinant Scp1, phosphopeptide, malachite green phosphate absorbance; inhibition, % at 20 µM; 340,000 compounds, 0.88% hits; AID 493091;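 active means inhibition above about 50% at 20 µM, limit read from the data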
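Test system: SCP-1 phosphatase catalytic domain, residues 76-261 | Compound dosing: One concentration, 20 µM, with 1.0% DMSO | Schedule: 45 min room-temperature reaction, 5 min colour, 30 min stabiliser | Detection: Absorbance at 630 nm | Read-out basis: % inhibition of SCP-1 phosphate liberation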
Scp-1 conf: confirmation of human Scp-1 phosphatase inhibitors; 2,500 compounds, 61% hits; inhibition, % at 20 µM; recombinant SCP-1 catalytic domain, phosphate release, malachite green absorbance; AID 540281; shares compounds with Scp1 inh;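 active means inhibition of at least 30% at 20 µM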
Scp-1 MG ctr: interferes with malachite green readout, flagging false Scp-1 hits. shares compounds with Scp1 inh. Colorimetric interference counterscreen, malachite green absorbance 630 nm. 2,500 tested, under 10 active. apparent inhibition (interference), % at 20 µM;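 active means inhibition of at least 30% at 20 µM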;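 further: compounds added after enzyme reaction finished so only phosphate colour detection is probed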
Scp1 DSF: validation of human Scp-1 inhibitors by thermal shift binding; shares compounds with Scp1 inh; thermal shift relative to vanadate control, % at 40 µM; AID 540329; 1,500 compounds, 25% hits; Recombinant SCP1, Sypro Orange thermal shift Tm;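 active means substances whose mean melting-temperature shift, as a percentage of the reference inhibitor's shift, reaches about 5.3%, limit read from the data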
DNMT1 interf DR: counter-screen for DNMT1 inhibitors: spectral interference, dose response. molecular beacon fluorescence. 200 tested, under 10 active. IC50, µM. shares compounds with DNMT1 block; call rule not given here
DNMT1 inh conf: DNMT1 inhibition confirmation, single concentration; shares compounds with DNMT1 block; DNMT1 molecular beacon HinP1I cleavage, fluorescence; 2,300 compounds, 8% hits; AID 602385; inhibition, % at 10 µM;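 active means average inhibition of at least 30% in the single-concentration confirmation test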
DNMT1 interf: beacon fluorescence artifact counter-screen | shares compounds with DNMT1 block | activation (fluorescence interference), % at 10 µM | DNMT1 molecular beacon spectral interference counterscreen, fluorescence 485/520 | 2,300 compounds, 1% hits;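 active means activation of at least 30% at 10 µM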;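 further: DNMT1 catalytic domain with a HinP1I cleavage step and a FAM/dabcyl DNA beacon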
Rpn11 inh conf: confirmation of human proteasome Rpn11 inhibitors; AID 602318; purified human 26S proteasome, Ub4-pepOG fluorescence polarization; proteasome pretreated with epoxomicin; shares compounds with Rpn11 inh; inhibition, % at 20 µM; 1,900 compounds, 29% hits
MMP-2 counter: counter-screen for RPN11 inhibitors: inhibition of human MMP-2 | inhibition, % at 20 µM | AID 602330 | recombinant MMP-2, FRET peptide cleavage fluorescence | 1,900 compounds, 4% hits | shares compounds with Rpn11 inh;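 further: human MMP-2 activated beforehand with APMA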
Thrombin inh: counter-screen for RPN11 inhibitors: inhibition of bovine thrombin. shares compounds with Rpn11 inh. bovine thrombin cleavage of Ub4-pepOG, fluorescence polarization. inhibition, % at 20 µM. 1,900 compounds, 13% hits. AID 602333;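 active means mean inhibition at least 40% at 20 µM, or signal 3 deviations below plate average, so some actives read negative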
Large screens that a line does not name were inactive (follow-up assays come after a bar, where shown). Compounds with a hit are over-represented: about 2.3% of the library has one in this group of screens. Unless noted, no stated cut-off is given here; in the data, active means inhibition above about 40%; inactive means the rest.

O=C1Nc2ccc(S(=O)(=O)NCc3ccco3)c3cccc1c23	DNMT1 block 63, Scp1 inh 56 | Scp-1 conf 70 | Scp-1 MG ctr inactive | Scp1 DSF inactive | DNMT1 inh conf inactive | DNMT1 interf 78
N#C/C(=C\c1ccncc1)c1nc2ccccc2[nH]1	none
Cn1c(NC(=O)COc2ccccc2)cc(=O)n(C)c1=O	none | Scp-1 conf inactive | Scp-1 MG ctr inactive
Nc1nc(=O)n(C2CC(O)C(CO)O2)cc1F (centres undefined)	none | Scp-1 conf inactive | Scp-1 MG ctr inactive
CCc1cccc(NC(=O)CCS(=O)(=O)c2ccc(Br)cc2)c1	DNMT1 block 88, Scp1 inh 86 | Scp-1 conf 65 | Scp-1 MG ctr inactive | Scp1 DSF inactive | DNMT1 inh conf inactive | DNMT1 interf inactive
COc1ccc(-c2csc(NC(=O)CSc3nc(C)nc4sc(C(=O)O)c(C)c34)n2)cc1	DNMT1 block 81, Scp1 inh 87 | Scp-1 conf 64 | Scp-1 MG ctr inactive | Scp1 DSF 10 | DNMT1 interf DR inactive | DNMT1 inh conf 62 | DNMT1 interf inactive
Cc1ccc(S(=O)(=O)N2Cc3ccccc3CC2C(=O)Nc2ccc3c(c2)OCO3)cc1 (centres undefined)	DNMT1 block 66, Scp1 inh 70 | Scp-1 conf 57 | Scp-1 MG ctr inactive | Scp1 DSF inactive | DNMT1 inh conf inactive | DNMT1 interf inactive
NS(=O)(=O)c1ccc(CCNC(=O)CCS(=O)(=O)c2ccc(Br)cc2)cc1	SUMO1-SIM PPI 75, DNMT1 block 87, Scp1 inh 96 | Scp-1 conf 66 | Scp-1 MG ctr inactive | Scp1 DSF inactive | DNMT1 inh conf inactive | DNMT1 interf inactive
CC1Cc2cc(/C(O)=C3/C(=O)C(=O)N(CCCN4CCOCC4)C3c3ccc(C(C)C)cc3)ccc2O1 (centres undefined)	none
O=C(COC(=O)C1CCN(S(=O)(=O)c2cc([N+](=O)[O-])ccc2Cl)CC1)Nc1ncc(Cl)cc1Cl	DNMT1 block 86, Scp1 inh 68 | Scp-1 conf 58 | Scp-1 MG ctr inactive | Scp1 DSF 14 | DNMT1 inh conf inactive | DNMT1 interf inactive
Cc1cc(NC(=O)CSc2sc3c(O)cc(=O)[nH]c3c2C#N)ccc1Br	DNMT1 block 61, Scp1 inh 59 | Scp-1 conf 52 | Scp-1 MG ctr inactive | Scp1 DSF 17 | DNMT1 inh conf inactive | DNMT1 interf inactive
CCN(Cc1cccc(F)c1)C(=O)c1ccc2ccccc2n1	none
CCOC(=O)c1ccc(NC(=O)CSc2nc(C)cc(=O)[nH]2)cc1	DNMT1 block 88, Scp1 inh 71 | Scp-1 conf 58 | Scp-1 MG ctr inactive | Scp1 DSF 11 | DNMT1 inh conf inactive | DNMT1 interf inactive
COC(=O)c1ccc(/C=C/C(=O)OCC(=O)Nc2sccc2C(N)=O)cc1	none
N#C/C(=C/c1ccc(OC(=O)c2ccc(Br)s2)cc1)c1nc2ccccc2[nH]1	DNMT1 block 85, Scp1 inh 96 | Scp-1 conf 80 | Scp-1 MG ctr inactive | Scp1 DSF inactive | DNMT1 inh conf inactive | DNMT1 interf inactive
Cc1ccc(NS(=O)(=O)c2cccc3nsnc23)cc1	none
CSc1ccccc1NC(=O)c1noc2c1CCC2	DNMT1 block 81, Scp1 inh 63 | Scp-1 conf 67 | Scp-1 MG ctr inactive | Scp1 DSF inactive | DNMT1 inh conf inactive | DNMT1 interf inactive
Cc1ccc(CSCC(=O)N/N=C/c2ccc(OCC(=O)Nc3ccc(C)cc3)cc2)cc1	Rpn11 inh 102, DNMT1 block 69, Scp1 inh 112 | Scp-1 conf 80 | Scp-1 MG ctr inactive | Scp1 DSF inactive | DNMT1 inh conf inactive | DNMT1 interf inactive | Rpn11 inh conf 80 | MMP-2 counter inactive | Thrombin inh inactive
O=C(CCn1ccnc1)Nc1cc(Cl)ccc1O	none
Cn1cccc1CC(=O)N/N=C/C=C/c1ccco1	DNMT1 block 96, Scp1 inh 69 | Scp-1 conf 40 | Scp-1 MG ctr inactive | Scp1 DSF inactive | DNMT1 inh conf inactive | DNMT1 interf inactive
C/C=C/c1ccc(OCC(=O)Nc2ccc(C(N)=O)cc2)c(OC)c1	none
CCC[N+]1(CC#CC(O)(c2ccccc2)C2CCCCC2)CCCCC1 (centres undefined)	none
O=C(CN1C(=O)NC2(CCCCC2)C1=O)NCC(=O)Nc1ccc(F)c(F)c1	none | Scp-1 conf inactive | Scp-1 MG ctr inactive
Cc1ccc(/C=C/C(=O)Nc2cc(S(N)(=O)=O)ccc2O)cc1	none
CC(=O)Nc1ccc(S(=O)(=O)N2CCN(Cc3csc(C)n3)CC2)cc1	none
O=C(CCS(=O)(=O)c1ccc(Br)cc1)NCCc1ccccc1	DNMT1 block 84, Scp1 inh 88 | Scp-1 conf 62 | Scp-1 MG ctr inactive | Scp1 DSF inactive | DNMT1 inh conf inactive | DNMT1 interf inactive
Cc1ccc(C(=O)Nc2ccc3c(c2)C(=O)NC3=O)cc1	none
COC(=O)c1ccccc1NC(=O)c1noc2c1CCC2	DNMT1 block 99, Scp1 inh 70 | Scp-1 conf 65 | Scp-1 MG ctr inactive | Scp1 DSF inactive | DNMT1 inh conf inactive | DNMT1 interf inactive

From PubChem BioAssay
